Data taken from ChEMBL document CHEMBL1130129, “Immunologically specific activation of a cephalosporin derivative of mitomycin C by monoclonal antibody beta-lactamase conjugates” (J Med Chem, 1997).

Assays:
[1] = target: Beta-lactamase (Enterobacter cloacae) (UniProt P05364); experiment: Determination of kinetic constant (Kcat) for hydrolysis by beta-lactamase from Enterobacter cloacae P99
Summary of the method: (§1)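 Purified E. cloacae β-lactamase (0.1 µg/mL) added to prodrug in PBS pH 7.2 containing 12.5 µg/mL bovine serum albumin, 23 °C; β-lactam hydrolysis followed by loss of absorbance at 260 nm. Initial velocities taken from linear portions of absorbance-time plots and used to derive kinetic constants.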

[2] = Ratio of kinetic constants for hydrolysis by beta-lactamase from Enterobacter cloacae P99 (kcat/Km); parameters: unit not given here; summary of the method: as §1

Beta-lactamase (Enterobacter cloacae), sequence (P05364 21-381 limits assumed): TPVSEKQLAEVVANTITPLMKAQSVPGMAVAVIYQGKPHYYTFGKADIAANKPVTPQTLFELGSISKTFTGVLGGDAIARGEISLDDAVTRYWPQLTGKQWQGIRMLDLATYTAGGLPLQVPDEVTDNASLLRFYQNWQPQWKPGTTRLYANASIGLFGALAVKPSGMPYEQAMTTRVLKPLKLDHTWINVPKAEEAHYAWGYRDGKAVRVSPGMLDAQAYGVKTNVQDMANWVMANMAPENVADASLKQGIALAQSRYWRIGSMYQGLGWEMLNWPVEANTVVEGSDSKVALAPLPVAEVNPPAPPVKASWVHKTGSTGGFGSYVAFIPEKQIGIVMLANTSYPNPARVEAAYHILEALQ

Work on CO[C@@]12[C@H](COC(N)=O)C3=C(C(=O)C(C)=C(NCC4=C(C(=O)O)N5C(=O)[C@@H](NC(=O)Cc6ccccc6)[C@H]5SC4)C3=O)N1C[C@@H]1N[C@@H]12 yielded a k cat [1] of 476 s⁻¹ and a Ratio [2] of 9.7.

For O=C(Cc1ccccc1)N[C@@H]1C(=O)N2C(C(=O)O)=C(COC(=O)Nc3ccc(N(CCCl)CCCl)cc3)CS[C@H]12, the k cat [1] was 119 s⁻¹ and the Ratio [2] was 17.

O=C(O)CCCC(=O)N[C@@H]1C(=O)N2C(C(=O)O)=C(COC(=O)Nc3ccc(N(CCCl)CCCl)cc3)CS[C@H]12 showed a k cat [1] of 337 s⁻¹ and a Ratio [2] of 7.8.

COc1cccc2c1C(=O)c1c(O)c3c(c(O)c1C2=O)C[C@@](O)(C(=O)CO)C[C@@H]3OC1CC(NC(=O)OCC2=C(C(=O)O)N3C(=O)[C@@H](NC(=O)CCCC(=O)O)[C@H]3SC2)C(O)C(C)O1 (some centres undefined) showed a Ratio [2] of 2.5.

For CO[C@@]12[C@H](COC(N)=O)C3=C(C(=O)C(C)=C(NCC4=C(C(=O)O)N5C(=O)[C@@H](NC(=O)CCCC(=O)O)[C@H]5SC4)C3=O)N1C[C@@H]1N[C@@H]12, the k cat [1] was 248 s⁻¹ and the Ratio [2] was 2.1.
